Data published in ChEMBL document CHEMBL2321703, “Identification of novel D-amino acid oxidase inhibitors by in silico screening and their functional characterization in vitro” (J Med Chem, 2013).
Activity calls are given as the source filed them. The calls are words filed in the database; no cut-off is given here.

Columns and labels:
D-amino-acid oxidase [1] = target: T1, D-amino-acid oxidase (Homo sapiens, UniProt P14920); test: Inhibition of human recombinant N-terminal His-tagged DAO expressed in Escherichia coli BL21(DE3) using D-serine as substrate by colorimetric assay
[2] = target: T2, D-aspartate oxidase (Homo sapiens) (UniProt Q99489); test: (§1) Inhibition of human recombinant N-terminal His-tagged DDO expressed in Escherichia coli BL21(DE3) using D-aspartate as substrate by colorimetric assay
T2 sequence (whole entry): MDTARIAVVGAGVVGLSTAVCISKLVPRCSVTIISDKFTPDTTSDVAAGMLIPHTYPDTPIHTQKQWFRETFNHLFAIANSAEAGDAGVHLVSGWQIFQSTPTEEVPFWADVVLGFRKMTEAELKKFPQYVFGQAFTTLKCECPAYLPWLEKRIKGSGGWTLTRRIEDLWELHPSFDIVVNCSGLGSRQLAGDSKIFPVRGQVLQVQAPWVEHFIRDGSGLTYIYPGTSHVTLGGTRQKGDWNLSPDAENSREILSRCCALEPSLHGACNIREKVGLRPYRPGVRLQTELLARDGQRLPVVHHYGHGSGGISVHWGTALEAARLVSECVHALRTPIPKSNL
Procedure, shortened: (§2)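 Purified enzyme (0.23–4.2 μg) with 10 mM D-Asp in air-saturated 40 mM sodium pyrophosphate pH 8.3, 23 U catalase, 60 μM FAD; 37 °C, 10 min; trichloroacetic acid stop; 2-oxo acid measured as 2,4-dinitrophenylhydrazone at A445.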

[3] = target: T3, Serine racemase (Homo sapiens) (UniProt Q9GZT4); test: (§3) Inhibition of human recombinant N-terminal His-tagged serine racemase expressed in Escherichia coli BL21(DE3) using L-serine as substrate after 10 mins by fluorescence assay
T3 sequence (whole entry): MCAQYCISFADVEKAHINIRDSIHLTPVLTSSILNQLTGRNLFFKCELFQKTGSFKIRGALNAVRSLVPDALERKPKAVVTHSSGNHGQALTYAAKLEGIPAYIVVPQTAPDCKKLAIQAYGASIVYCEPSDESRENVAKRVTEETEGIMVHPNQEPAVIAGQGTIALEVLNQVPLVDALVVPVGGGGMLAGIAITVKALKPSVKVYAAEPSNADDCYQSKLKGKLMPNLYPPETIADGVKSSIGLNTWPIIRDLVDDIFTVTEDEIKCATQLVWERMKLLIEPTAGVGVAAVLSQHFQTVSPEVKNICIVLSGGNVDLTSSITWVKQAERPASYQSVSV
Procedure, shortened: (§4)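 Purified enzyme (30 μg) in 40 mM Tris-HCl pH 8.0, 60 μM pyridoxal phosphate, 1 mM MgCl2, ATP, 1 mM dithiothreitol, 10 mM L-Ser, with compound; 37 °C, 10 min; methanol stop. D-Ser quantified by OPA/Boc-L-cysteine derivatization and reversed-phase HPLC fluorescence (ex 344, em 443 nm).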

D-aspartate oxidase = target: T4, D-aspartate oxidase (Homo sapiens, UniProt Q99489); test: as §1; procedure, shortened: as §2
T4 sequence (Q99489 whole entry): T2 sequence (whole entry)

Serine racemase = target: T5, Serine racemase (Homo sapiens, UniProt Q9GZT4); test: as §3; procedure, shortened: as §4
T5 sequence (Q9GZT4 whole entry): T3 sequence (whole entry)

D-amino-acid oxidase [4] = target: T1, D-amino-acid oxidase; test: Binding affinity to human recombinant N-terminal His-tagged DAO expressed in Escherichia coli BL21(DE3) at 40 uM after 2 to 30 mins by absorption spectra analysis; settings: 200 uM, in the assay text read “at 200 uM” for “at 40 uM”
Procedure, shortened: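 Purified enzyme at 1.7 μg/μL in 10 mM sodium pyrophosphate pH 8.3 with 2 mM EDTA, 5 mM 2-mercaptoethanol, 10% (v/v) glycerol; wavelength scans at 25 °C before and after compound addition (final 40 μM or 200 μM depending on compound), recorded at indicated times; binding inferred from perturbation of the absorption spectrum.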
Target sequence in this assay (P14920 whole entry, looked up): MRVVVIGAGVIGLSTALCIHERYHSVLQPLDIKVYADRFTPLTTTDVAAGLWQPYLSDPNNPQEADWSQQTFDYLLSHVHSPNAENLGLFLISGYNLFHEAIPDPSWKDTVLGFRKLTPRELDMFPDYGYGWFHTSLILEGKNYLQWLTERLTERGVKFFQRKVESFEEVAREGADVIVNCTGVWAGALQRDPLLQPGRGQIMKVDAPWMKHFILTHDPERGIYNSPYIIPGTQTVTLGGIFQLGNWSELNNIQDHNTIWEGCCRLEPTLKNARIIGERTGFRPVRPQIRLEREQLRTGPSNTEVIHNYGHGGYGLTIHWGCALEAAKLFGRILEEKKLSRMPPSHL

D-amino-acid oxidase [5] = target: T1, D-amino-acid oxidase; test: Inhibition of human recombinant N-terminal His-tagged DAO expressed in Escherichia coli BL21(DE3) using D-alanine as substrate by colorimetric assay

SMILES | IC50 (D-amino-acid oxidase [1]) | inhibition [2] | inhibition [3] | IC50 (D-aspartate oxidase) | IC50 (Serine racemase) | Activity (D-amino-acid oxidase [4]) | IC50 (D-amino-acid oxidase [5]) | inhibition (D-amino-acid oxidase [5]) | inhibition (D-amino-acid oxidase [1])
O=C(O)c1cn2ccccc2n1 | > 2500 µM | – | – | – | – | – | – | – | –
CNCC(=O)c1ccc(O)c(O)c1 [ADRENALONE] | > 1000 µM | – | – | – | – | – | – | – | –
O=C(O)[C@@H](O)[C@@H](O)C(=O)O | – | Dose-dependent effect | Dose-dependent effect | – | – | – | – | – | –
Nc1ccc(-c2nnc(O)o2)cc1 | > 10000 µM | – | – | – | – | – | – | – | –
O=C(O)c1ccc2cccnc2n1 | > 10000 µM | – | – | – | – | – | – | – | –
O=C(O)C1=CN2CCN=C2C=C1 | > 1000 µM | – | – | – | – | – | – | – | –
O=C(O)C(O)C(O)C(=O)O (stereo not drawn) | > 10000 µM | – | – | 3920 µM | 2820 µM | – | – | – | –
O=C(O)c1cc2c([nH]1)CCCC2 | > 100 µM | – | – | – | – | – | – | – | –
O=C(O)c1ccc[n+]([O-])c1 [OXINIACIC ACID] | > 2500 µM | – | – | – | – | – | – | – | –
O=C(O)CC(=O)O [MALONIC ACID] | > 10000 µM | Dose-dependent effect | Dose-dependent effect | 1350 µM | 24.9 µM | inactive | – | – | –
Cc1ccccc1-c1nnc(O)o1 | 199 µM | Dose-dependent effect | Dose-dependent effect | > 5000 µM | > 5000 µM | – | 298 µM | Dose-dependent effect | Dose-dependent effect
Oc1cc(-c2ccccc2)no1 | > 500 µM | – | – | – | – | – | – | – | –
C/C=C/C(=O)O [CROTONIC ACID] | 357 µM | – | – | > 10000 µM | > 10000 µM | – | 598 µM | – | Dose-dependent effect
O=c1[nH]nc(-c2ccccc2)o1 | 253 µM | Dose-dependent effect | Dose-dependent effect | > 10000 µM | > 10000 µM | – | 365 µM | Dose-dependent effect | –
NC[C@H](O)c1ccc(O)c(O)c1 [NOREPINEPHRINE] | > 10000 µM | – | – | – | – | – | – | – | –
CCCc1cc(C(=O)O)sc1C | 1830 µM | Dose-dependent effect | Dose-dependent effect | > 10000 µM | 5160 µM | – | 3720 µM | Dose-dependent effect | –
Oc1nc(-c2ccccc2)no1 | > 5000 µM | – | – | – | – | – | – | – | –
CCc1cc(C(=O)O)sc1C | 666 µM | Dose-dependent effect | Dose-dependent effect | > 10000 µM | 5720 µM | – | 1100 µM | Dose-dependent effect | –
O=C(O)c1cc2c(s1)CCCC2 | 900 µM | Dose-dependent effect | Dose-dependent effect | > 10000 µM | 5010 µM | – | 1450 µM | Dose-dependent effect | –
Nc1cncc(C(=O)O)c1 | > 2500 µM | – | – | – | – | – | – | – | –
